In the library only some 3.5% were active in any assay of this set; here they are far more common.
PRMT1 inh – blocks human protein arginine methyltransferase 1; recombinant PRMT1, activity-based probe fluorescence polarization; inhibition, % at 2.79 µM; 370,000 compounds, 1.3% hits;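 active means inhibition above about 21% made by adding two undisclosed values, limit read from the data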
HTRA1 inhibitor – HTRA1 (human) protease inhibition; inhibition, % at 5.96 µM; recombinant HTRA1, FP-rhodamine activity-based probe, fluorescence polarization; Q92743; 340,000 compounds, 0.5% hits; in the data active means inhibition above about 36%;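 further: 0% = enzyme with DMSO and 100% = wells lacking enzyme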
mABHD4 FP – inhibitors of mouse ABHD4 | 370,000 compounds, 0.54% hits | inhibition, % at 8.92 µM | purified mABHD4, FP-Rh probe fluorescence polarization;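 active means inhibition exceeding the mean over every tested compound plus 3 SD, cut at about 30% in these data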;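 further: 0% = plate median of compound wells and 100% = S159A mutant with DMSO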
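Assay system: mABHD4 protein; medium: HEPES pH 7.0, NaCl, Pluronic buffer; dosing: 8.92 µM, single dose; schedule: 45 min + 60 min at 25 °C; signal: FP readout, ex 525 nm / em 598 nm; read-out: normalized percent inhibition of probe labeling; repeats: single replicate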
SIAE primary – human SIAE inhibition, primary screen. Q9HAT2. SIAE FP-Rh probe binding, fluorescence polarization. inhibition, % at 9.66 µM. 370,000 compounds, 0.69% hits. AID 1053197;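 active means inhibition above a cutoff: mean of compounds within the control limits plus 3 SD of those, cut at about 17% in these data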;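 further: 0% = plate median of compound wells and 100% = probe without SIAE protein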
Target sequence (Q9HAT2 whole entry, looked up): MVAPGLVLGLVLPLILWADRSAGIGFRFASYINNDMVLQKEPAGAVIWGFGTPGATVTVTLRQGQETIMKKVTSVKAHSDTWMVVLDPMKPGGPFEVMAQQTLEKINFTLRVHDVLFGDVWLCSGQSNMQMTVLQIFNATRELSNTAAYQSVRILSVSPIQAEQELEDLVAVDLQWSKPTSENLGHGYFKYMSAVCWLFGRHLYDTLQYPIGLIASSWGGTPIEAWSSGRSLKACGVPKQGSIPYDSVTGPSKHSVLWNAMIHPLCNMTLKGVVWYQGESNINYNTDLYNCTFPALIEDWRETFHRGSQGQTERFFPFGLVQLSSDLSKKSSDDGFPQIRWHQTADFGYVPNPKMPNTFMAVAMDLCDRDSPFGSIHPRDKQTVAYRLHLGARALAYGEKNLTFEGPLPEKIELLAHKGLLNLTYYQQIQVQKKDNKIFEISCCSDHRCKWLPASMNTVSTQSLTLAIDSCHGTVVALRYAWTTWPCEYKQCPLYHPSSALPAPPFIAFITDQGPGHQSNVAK
TCR-CD3 inh – blocks the human TCR-CD3 interaction | inhibition, % at 9.4 µM | 360,000 compounds, 0.37% hits | TAMRA-labeled TCR probe fluorescence, biochemical | AID 651800; in the data active means inhibition above about 19%;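 further: recombinant mutant TCR 2C K166C tagged with TAMRA read by polarization; 0% = receptor in buffer alone and 100% = receptor with positive control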
rCAG binder – binds r(CAG) RNA repeats; inhibition, % at 3 µM; AID 651821; r(CAG) RNA repeat, TO-PRO-1 dye displacement fluorescence; 370,000 compounds, 1.3% hits;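 active means inhibition above the plate cutoff, the mean of all test compounds on that plate plus 3 SD, cut at about 35% in these data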;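 further: 0% = DMSO alone and 100% = 100 µM mitoxantrone as full dye displacement; higher means more dye released from RNA so lower well fluorescence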
mABHD4 conf – ABHD4 (mouse) inhibition, FP confirmation. shares compounds with mABHD4 FP. purified mABHD4, FP-Rh probe fluorescence polarization. inhibition, % at 8.92 µM. 1,800 compounds, 55% hits;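 active means mean inhibition across replicates above the hit cutoff set in the primary screen, cut at about 30% in these data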;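 further: 0% = wild-type ABHD4 with DMSO and 100% = catalytically dead S159A mutant with DMSO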
* hit, by the source's call; . = no result shown.

SMILES	PRMT1 inh	HTRA1 inhibitor	mABHD4 FP	SIAE primary	TCR-CD3 inh	rCAG binder	mABHD4 conf
O=C1CC(Nc2ccc(N3CCOCC3)cc2)C(=O)N1c1ccccc1F (stereo not drawn)	17	16	50*	14	4	16	2
CCCCNS(=O)(=O)/C=C/c1ccccc1CNC(=O)OC(C)(C)C	-3	.	-7	1	.	-2	.
CN(C)c1ccc(O)c2c1CC1CC3[C@@H](N(C)C)C(=O)C(C(N)=O)C(=O)[C@]3(O)C(=O)C1C2=O (stereo partly drawn)	11	28	61*	10	5	7	-4
Cc1ccc(NC(=S)NNC(=O)c2cnccn2)cc1	0	.	52*	12	.	2	59*
CCOC(=O)CN1C(=O)CSc2ccc(S(=O)(=O)N3CCCC3)cc21	0	6	35*	-3	0	-2	-6
COc1cccc(C=NN(C)c2c([N+](=O)[O-])cc(C(F)(F)F)cc2[N+](=O)[O-])c1O	0	.	45*	9	2	4	49*
COC(=O)[C@H]1C[C@@]2(N3CCCCC3)c3ccccc3N[C@H]2N1S(=O)(=O)c1ccc([N+](=O)[O-])cc1	5	.	8	1	.	7	.
O=C(NCCCc1ccccc1)OC1CC2CC1[C@H]1CCCCN1[C@H]2Cc1ccccc1 (stereo partly drawn)	-1	.	0	-1	.	2	.
CCCC(=O)NCc1ccc2c(c1)cc(C)n2C	7	7	4	-4	4	-2	.
CN(C)c1cc(Nc2ccc(O)cc2)c([N+](=O)[O-])c2nonc12	-3	-4	2	6	4	-1	.
COc1cc(/C=C/c2sc3ccccc3[n+]2CCCS(=O)(=O)[O-])ccc1O	0	-326	-239	-357	-165	-46	.
CN1C2CCC1CC(OC(c1ccccc1)c1ccccc1)C2 (stereo not drawn)	2	-5	5	3	5	2	.
OC(CNCCC1C=Nc2ccccc21)Cn1c2ccc(Cl)cc2c2cc(Cl)ccc21 (stereo not drawn)	1	-19	34*	27*	18	15	44*
O=C1CC(N2CCN(c3ccccn3)CC2)C(=O)N1c1ccc(F)cc1 (stereo not drawn)	2	.	0	7	8	-1	.
CCN(CCNCC(O)COc1ccccc1C(C)C)c1cccc(C)c1 (stereo not drawn)	-4	14	32*	3	3	-5	41*
COc1cccc(NC(=O)C2CCCN2C(=O)Nc2cccc3c2OCO3)c1 (stereo not drawn)	-5	.	-1	14	.	5	.
O=c1cc(O)c2ccc(O)cc2o1	2	-2	13	-1	-10	14	.
Oc1c(CN2CCOCC2)cc(COCc2ccccc2)c2cccnc12	-2	28	15	2	-10	-2	.
COC(=O)C1=C(C)N(Cc2cccc(C(F)(F)F)c2)C(=NCc2ccc(OC)cc2)NC1c1cccc(C(F)(F)F)c1 (stereo not drawn)	0	.	31*	-4	-1	2	41*
O=C(Nc1ccccc1Oc1ccccc1)NC1CCCCN(Cc2cccc(Cl)c2)C1=O (stereo not drawn)	-2	.	-2	-1	.	7	.
Cc1ccccc1-c1ccc2c(c1)[C@@H]1C[C@H](N(C)C(=O)c3ccco3)[C@H]([C@H](C)O)CN1CC2	-6	.	7	-8	5	4	.
CCCNC(=O)Nc1ccc2c(c1)C(=O)N(C)[C@H]1CC[C@@H](CC(=O)OC)O[C@H]1CO2	2	.	2	10	.	14	.
NNc1nc2c(Cl)ccc(Cl)c2s1	0	8	39*	10	7	10	48*
COC(=O)C1=C(C)N(Cc2cccc(C(F)(F)F)c2)C(=NCc2ccc(C(F)(F)F)cc2)NC1c1ccc(F)cc1 (stereo not drawn)	3	.	35*	-9	6	7	44*
O=C(/C=C/c1ccco1)Nc1ccccc1C(=O)O	17	.	0	0	6	19	.
CCCNc1c(F)c(F)c2c(C)c3ccccc3nc2c1F	14	51*	51*	15	7	26	45*
C=CCN1C(=O)[C@@H](CC(=O)NCc2cccc(C(F)(F)F)c2)[C@]2(C(=O)OCC)CCCCC/C=C/12	3	.	-3	-2	.	0	.
